Data set [1] can be described thus: Inhibition of Saccharomyces cerevisiae FTase after 15 mins by fluorimetric analysis. Put shortly:
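Partially purified recombinant yeast FTase (2.2 mg/mL, 0.1 mL per 7.0 mL peptide solution) with dansyl-GCVLS peptide in 53 mM Tris/HCl pH 7.5, 5.8 mM DTT, 6 mM MgCl2, 12 µM ZnCl2, 0.09% CHAPS. Inhibitors added from DMSO; started with farnesyl pyrophosphate (10 µM stock). Fluorescence (ex 340/em 486 nm) followed 15 min at 30 °C; duplicates, run twice.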

The target in another data set is T1, Phospholipase A2 (Apis mellifera, UniProt P00630).
T1 sequence (P00630 whole entry): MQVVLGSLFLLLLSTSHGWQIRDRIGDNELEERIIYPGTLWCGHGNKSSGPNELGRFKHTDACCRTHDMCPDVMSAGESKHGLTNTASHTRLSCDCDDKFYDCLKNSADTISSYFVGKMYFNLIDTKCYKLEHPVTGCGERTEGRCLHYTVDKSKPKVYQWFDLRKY
The experiment in a line: Inhibition of bee venom phospholipase A2 after 5 mins by spectrophotometric analysis. An outline of the steps: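 Colorimetric assay with Apis mellifera venom PLA2, added as 2 µL of a 1 mg/mL […]. Test material in DMSO was preincubated with the enzyme for 1 h at 25 °C. Substrate solution was then added: L-α-phosphatidylcholine 3.5 mM, phenol red 0.055 mM, NaCl 100 mM, CaCl2 10 mM, Triton 7 mM, pH 7.6. Absorbance at 550 nm was read at 0 and 5 min, in duplicate. Manoalide as positive control.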

The test system of data set [2] is Plasmodium falciparum. The experiment in a line: Antiplasmodial activity against chloroquine-resistant Plasmodium falciparum FcB1 after 48 hrs. The class given is functional, organism-based. The settings on record: FcB1/Columbia. Put shortly:
(§1)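 Ring-stage P. falciparum cultures synchronised by magnetic purification plus D-sorbitol lysis. Compounds from a 10 mg/mL DMSO mother solution were serially diluted in culture medium and incubated 48 h with parasitised erythrocytes (2% haematocrit, 1% parasitaemia). Growth was followed by 3H-hypoxanthine incorporation (9.25 kBq/well). IC50 was read graphically from inhibition–concentration plots. Triplicates, three independent experiments; chloroquine as positive control.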

Data set [3] concerns Plasmodium falciparum. Put plainly: Antiplasmodial activity against chloroquine-sensitive Plasmodium falciparum 3D7 after 48 hrs. The class given is functional, organism-based. The settings on record: 3D7, 48 h. An outline of the steps: as §1
In data set [4] the target is Protein farnesyltransferase (Homo sapiens, UniProt P49354+P49356). The experiment in a line: Inhibition of human FTase after 15 mins by fluorimetric analysis. The class given is protein-complex assay. Put shortly: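 Partially purified human FTase (1.5 mg/mL, 5 µL per 1 mL peptide solution) with dansyl-GCVLS peptide in Tris/HCl pH 7.5 buffer with DTT, MgCl2, ZnCl2 and 0.18% octyl-D-glucopyranoside in place of CHAPS. Inhibitors added from DMSO; started with farnesyl pyrophosphate (10 µM stock). Fluorescence (ex 340/em 486 nm) read 15 min at 30 °C; duplicates, run twice.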

For a further data set, the system named is Vero. Put plainly: Cytotoxicity against african green monkey Vero cells assessed as inhibition of [3H]hypoxanthine incorporation after 48 hrs. The class given is cell-based. Conditions: Chlorocebus sabaeus. An outline of the steps:
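VERO cells (10^5 cells/well) exposed 48 h to serial dilutions in culture medium of a 10 mg/mL DMSO mother solution; growth inhibition by 3H-hypoxanthine incorporation (9.25 kBq/well). Highest concentration tested 20 µg/mL. IC50 read graphically from inhibition-versus-concentration plots; triplicates on three independent occasions, mean ± SEM (n = 3). Doxorubicin positive control.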

Data set [5] can be described thus: Selectivity ratio of IC50 for african green monkey (Cercopithecus aethiops) Vero cells to IC50 for chloroquine-sensitive Plasmodium falciparum 3D7. Format: ADME, cell-based. Conditions: read-out: Ratio IC50. Put shortly:
(§2)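 Compounds were serially diluted from a 10 mg/mL DMSO stock into medium and added to VERO cells (10^5 cells/well) or to synchronised ring-stage P. falciparum (2% haematocrit, 1% parasitaemia). Read-out was 3H-hypoxanthine incorporation, with IC50 read graphically. Triplicates, three independent times; doxorubicin and chloroquine as controls.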

Data set [6] can be described thus: Selectivity ratio of IC50 for african green monkey (Cercopithecus aethiops) Vero cells to IC50 for chloroquine-resistant Plasmodium falciparum FcB1. The class given is ADME, cell-based. The settings on record: read-out: Ratio IC50. Put shortly:
as §2

SMILES strings stand for the structures. Where a name gives a salt, the structure may show the parent alone.

Consider `C[C@@]12CCC(=O)c3coc(c31)C(=O)c1cc3c(O)ccc(OS(=O)(=O)O)c3cc12` [HALENAQUINOL SULFATE SODIUM], for which the IC50 (as a rule, the concentration that inhibits the measured activity by half) in data set [1] is 16.1 µM; against Phospholipase A2, 1000 µM; in the data set with Plasmodium falciparum [2], more than 24 µM; in the data set with Plasmodium falciparum [3], more than 24 µM; in data set [4] it was 21.5 µM; in the data set on Vero, more than 48 µM.

Regarding `C[C@@]12CC[C@H](O)[C@@H]3COC(=C31)C(=O)c1cc3c(cc12)C(O)CCC3=O` (stereo partly specified) [XESTOSAPROL A], the half-maximal inhibitory concentration (IC50) in data set [1] is more than 30 µM; at Phospholipase A2, 1000 µM; with Plasmodium falciparum [2], more than 29 µM; in the data set with Plasmodium falciparum [3], more than 29 µM; in data set [4] it was more than 30 µM; in the data set on Vero it was more than 58 µM.

`CC1=C(CC/C(C)=C/CCC2=CC[C@H](C3=CC(=O)O[C@H]3O)O[C@H]2O)C(C)(C)CCC1` [MANOALIDE] gave an IC50 on Phospholipase A2 of 0.5 µM.

Consider `COc1cccc2c1C(=O)c1c(O)c3c(c(O)c1C2=O)C[C@@](O)(C(=O)CO)C[C@@H]3O[C@H]1C[C@H](N)[C@H](O)[C@H](C)O1` [DOXORUBICIN], for which, in the data set with Vero, the IC50 was 5.12 µM.

On to `CC1=CCCC2(C)C1=C(O)C(=O)c1cc3c(cc12)C(=O)C=CC3=O` (stereo unspecified) [ORHALQUINONE], for which the selectivity ratio in data set [5] and in data set [6] was 5 in each case. Also, the IC50 was 0.4 µM in data set [1]; 1570 µM against Phospholipase A2; 9.22 µM in the data set on Plasmodium falciparum [2]; 10.9 µM with Plasmodium falciparum [3]; 0.41 µM in data set [4]; more than 62 µM in the data set with Vero.

Take `C[C@@]12CC[C@H](O)[C@@H]3COC(=C31)C(=O)c1cc3c(cc12)C(=O)CC[C@@H]3O` [TETRAHYDROHALENAQUINONE A]: the IC50 is more than 30 µM in data set [1]; 600 µM against Phospholipase A2; more than 29 µM in the data set on Plasmodium falciparum [2]; more than 29 µM in the data set with Plasmodium falciparum [3]; more than 30 µM in data set [4]; more than 58 µM in the data set with Vero.

For `C[C@@]12CCC(=O)c3coc(c31)C(=O)c1cc3c(cc12)C(=O)C1=C(C3=O)S(=O)(=O)CCN1` [3-KETOADOCIAQUINONE A], the selectivity ratio in data set [5] and in data set [6] was 5 throughout. Also, the 50% inhibitory concentration (IC50) in data set [1] was 1.48 µM; against Phospholipase A2 it was 140 µM; in the data set with Plasmodium falciparum [2], 1.08 µM; with Plasmodium falciparum [3] it was 1.67 µM; in data set [4] it was 4.19 µM; in the data set with Vero, more than 45 µM.

As to `C[C@@]12CCC(=O)c3coc(c31)C(=O)c1cc3c(cc12)C(=O)C1=C(NCCS1(=O)=O)C3=O` [3-KETOADOCIAQUINONE B], the selectivity ratio in data set [5] and in data set [6] was 5 in each case. The 50% inhibitory concentration (IC50) was 3.75 µM in data set [1]; 105 µM against Phospholipase A2; 3.89 µM in the data set on Plasmodium falciparum [2]; 4.12 µM with Plasmodium falciparum [3]; 9.27 µM in data set [4]; more than 45 µM in the data set with Vero.

With `C[C@@]12CCC(=O)c3coc(c31)C(=O)c1cc3c(cc12)C(=O)C=CC3=O` [HELENAQUINONE], the IC50 was 1.57 µM in data set [1]; 3.7 µM on Phospholipase A2; more than 30 µM with Plasmodium falciparum [2]; more than 30 µM in the data set with Plasmodium falciparum [3]; 0.93 µM in data set [4]; more than 60 µM in the data set with Vero.

Turning to `CO[C@]12OC(O)C3=C1[C@@](C)(CCC3=O)c1cc3c(OS(=O)(=O)O)ccc(O)c3cc1C2=O` (stereo partly specified) [XESTOSAPROL C METHYLACETAL], the IC50 in data set [1] was 6.71 µM; against Phospholipase A2 it was 570 µM; in the data set with Plasmodium falciparum [2], more than 21 µM; in the data set with Plasmodium falciparum [3], more than 21 µM; in data set [4] it was 4.34 µM; with Vero, more than 42 µM.

The values above are taken from ChEMBL document CHEMBL1212858, “New bioactive halenaquinone derivatives from South Pacific marine sponges of the genus Xestospongia” (Bioorg Med Chem, 2010).
